Test results taken from ChEMBL document CHEMBL4152384, “Pyrtriazoles, a Novel Class of Store-Operated Calcium Entry Modulators: Discovery, Biological Profiling, and in Vivo Proof-of-Concept Efficacy in Acute Pancreatitis” (J Med Chem, 2018).
Calls of active or inactive are those of the source. The calls are words filed in the database; no cut-off is given here.

Assays:
[1] = biological target: T1, Stromal interaction molecule 1 & 2/Calcium release-activated calcium channel protein 1 (Mus musculus) (UniProt Q8BWG9+P70302+P83093); assay: (§1) Modulation of STIM1/STIM2/Orai1 in mouse BV2 cells assessed as induction of store-operated calcium entry by measuring increase in AUC of calcium entry at 0.3 to 10 uM preincubated for 30 mins followed by tBhQ-mediated Ca2+ depletion and Ca2+ re-addition to extracellular solution measured for 600 secs by Fluo-4 AM-based fluorometric assay relative to control; format: cell-based
Jurkat [2] = assay: as §1, with “Induction” for “Modulation”, “store-operated calcium entry” for “STIM1/STIM2/Orai1”, “human Jurkat” for “mouse BV2”, “peak amplitude” for “AUC of calcium entry”; format: cell-based
[3] = biological target: T2, Short transient receptor potential channel 1 & 3/Stromal interaction molecule 1/Calcium release-activated calcium channel protein 1 (Homo sapiens) (UniProt Q96D31+Q13507+Q13586+P48995); assay: as §1, with “TRPC1/TRPC3/STIM1/Orai1” for “STIM1/STIM2/Orai1”, “HEK” for “mouse BV2”, “residual activity” for “increase in AUC of calcium entry”, “at” for “at 0.3 to”; format: cell-based
[4] = biological target: T2, Short transient receptor potential channel 1 & 3/Stromal interaction molecule 1/Calcium release-activated calcium channel protein 1 (Homo sapiens); assay: (§2) Modulation of TRPC1/TRPC3/STIM1/Orai1 in HEK cells assessed as induction of store-operated calcium entry at 10 uM preincubated for 30 mins followed by tBhQ-mediated Ca2+ depletion and Ca2+ re-addition to extracellular solution measured for 800 secs by Fluo-4 AM-based fluorometric assay relative to control; format: cell-based
[5] = biological target: T2, Short transient receptor potential channel 1 & 3/Stromal interaction molecule 1/Calcium release-activated calcium channel protein 1 (Homo sapiens); assay: as §2, with “entry by measuring residual activity” for “entry”, “uM in presence of shTRPC1” for “uM”, “600” for “800”; format: cell-based
Jurkat [6] = assay: as §2, with “Induction” for “Modulation”, “store-operated calcium entry” for “TRPC1/TRPC3/STIM1/Orai1”, “human Jurkat” for “HEK”, “entry by measuring residual activity” for “entry”, “600” for “800”; format: cell-based
[7] = biological target: T2, Short transient receptor potential channel 1 & 3/Stromal interaction molecule 1/Calcium release-activated calcium channel protein 1 (Homo sapiens); assay: as §1, with “TRPC1/TRPC3/STIM1/Orai1” for “STIM1/STIM2/Orai1”, “HEK” for “mouse BV2”; format: cell-based
Jurkat [8] = assay: as §2, with “Induction” for “Modulation”, “store-operated calcium entry” for “TRPC1/TRPC3/STIM1/Orai1”, “human Jurkat” for “HEK”; format: cell-based
[9] = biological target: Transient receptor potential cation channel subfamily V member 1 (Homo sapiens) (UniProt Q8NER1); assay: Antagonist activity at TRPV1 (unknown origin) expressed in HEK cells assessed as inhibition of capsaicin-induced calcium increase at 10 uM by fura-2-based assay; format: cell-based
Method in brief: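 TRPV1-overexpressing Hek cells; calcium rise evoked by capsaicin (100 nM), test compounds at 10 μM; peak amplitude read out; mean ± SEM of 600 cells from 30 plates on four separate experimental days.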

[10] = biological target: T2, Short transient receptor potential channel 1 & 3/Stromal interaction molecule 1/Calcium release-activated calcium channel protein 1 (Homo sapiens); assay: (§3) Modulation of TRPC1/TRPC3/STIM1/Orai1 in HEK cells assessed as induction of store-operated calcium entry by measuring increase in peak amplitude at 0.3 to 10 uM preincubated for 30 mins followed by tBhQ-mediated Ca2+ depletion and Ca2+ re-addition to extracellular solution measured for 600 secs by Fluo-4 AM-based fluorometric assay relative to control; format: cell-based
[11] = system: voltage-gated calcium channel (Mus musculus); assay: Antagonist activity at voltage-gated calcium channels in C57/BL6 mouse cerebellar granule cells assessed as inhibition of KCl-induced voltage dependent calcium entry at 10 uM by fura-2-based assay
[12] = biological target: T1, Stromal interaction molecule 1 & 2/Calcium release-activated calcium channel protein 1 (Mus musculus); assay: as §1, with “residual activity” for “increase in AUC of calcium entry”, “at” for “at 0.3 to”; format: cell-based
Jurkat [13] = assay: as §1, with “Induction” for “Modulation”, “store-operated calcium entry” for “STIM1/STIM2/Orai1”, “human Jurkat” for “mouse BV2”; format: cell-based
[14] = biological target: T2, Short transient receptor potential channel 1 & 3/Stromal interaction molecule 1/Calcium release-activated calcium channel protein 1 (Homo sapiens); assay: as §3, with “slope” for “peak amplitude”; format: cell-based
[15] = biological target: T1, Stromal interaction molecule 1 & 2/Calcium release-activated calcium channel protein 1 (Mus musculus); assay: as §1, with “peak amplitude” for “AUC of calcium entry”; format: cell-based
[16] = biological target: T3, ORAI1/STIM1 (Homo sapiens) (UniProt Q96D31+Q13586); assay: Modulation of Orai1/STIM1 (unknown origin) expressed in HEK cells assessed as potentiation of store-operated calcium currents in presence of 20 mM BAPTA and 150 nM Ca2+ containing internal solution by patch clamp assay relative to control; format: cell-based
[17] = biological target: T1, Stromal interaction molecule 1 & 2/Calcium release-activated calcium channel protein 1 (Mus musculus); assay: as §2, with “STIM1/STIM2/Orai1” for “TRPC1/TRPC3/STIM1/Orai1”, “mouse BV2” for “HEK”; format: cell-based
Method in brief: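 Microplate Fluo-4 assay in mouse microglial BV-2 cells. Stores emptied with tBhQ (50 μM) in presence of compound (10 μM); extracellular Ca2+ re-added after 600 s and intracellular Ca2+ read fluorimetrically; SOCE expressed versus control.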

[18] = biological target: Calcium release-activated calcium channel protein 1 (Mus musculus) (UniProt Q8BWG9); assay: as §2, with “Orai1” for “TRPC1/TRPC3/STIM1/Orai1”, “Stim1-/1 and Stim2-/- MEF” for “HEK”, “entry by measuring residual activity” for “entry”, “600” for “800”; format: cell-based
[19] = biological target: Transient receptor potential cation channel subfamily M member 8 (Homo sapiens) (UniProt Q7Z2W7); assay: Antagonist activity at TRPM8 (unknown origin) expressed in HEK cells assessed as inhibition of menthol -mediated calcium increase at 10 uM by fura-2-based assay; format: cell-based
Method in brief: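 TRPM8-overexpressing Hek cells; calcium rise evoked by menthol (100 μM), test compounds at 10 μM; peak amplitude read out; mean ± SEM of 600 cells from 30 plates on four separate experimental days.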

[20] = biological target: T1, Stromal interaction molecule 1 & 2/Calcium release-activated calcium channel protein 1 (Mus musculus); assay: as §1, with “slope” for “AUC of calcium entry”; format: cell-based
Jurkat [21] = assay: as §1, with “Induction” for “Modulation”, “store-operated calcium entry” for “STIM1/STIM2/Orai1”, “human Jurkat” for “mouse BV2”, “slope” for “AUC of calcium entry”; format: cell-based
Homo sapiens = organism: Homo sapiens; assay: Modulation of Orai1/STIM1 (unknown origin) expressed in HEK cells assessed as potentiation of store-operated calcium currents by measuring reduction in time constant of channel activation in presence of 20 mM BAPTA and 150 nM Ca2+ containing internal solution by patch clamp assay relative to control; format: cell-based
[22] = system: voltage-gated calcium channel (Mus musculus); assay: Antagonist activity at voltage-gated calcium channels in C57/BL6 mouse cerebellar granule cells assessed as inhibition of KCl-induced voltage dependent calcium entry at 10 uM by fura-2-based assay; remark: listed apart in the source
[23] = biological target: T3, ORAI1/STIM1 (Homo sapiens); assay: Modulation of Orai1/STIM1 (unknown origin) expressed in HEK cells assessed as potentiation of store-operated calcium currents in presence of 20 mM BAPTA by patch clamp assay relative to control; format: cell-based
Method in brief: (§4)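 Whole-cell ISOC recorded in Hek cells stably overexpressing Orai1 and transiently expressing STIM1; internal solution strongly buffered with 20 mM BAPTA; compound at 10 μM versus untreated control.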

[24] = biological target: T1, Stromal interaction molecule 1 & 2/Calcium release-activated calcium channel protein 1 (Mus musculus); assay: as §1, with “residual activity” for “increase in AUC of calcium entry”, “100” for “0.3 to 10”; format: cell-based
[25] = biological target: T2, Short transient receptor potential channel 1 & 3/Stromal interaction molecule 1/Calcium release-activated calcium channel protein 1 (Homo sapiens); assay: as §2, with “entry by measuring residual activity” for “entry”, “100” for “10”, “600” for “800”; format: cell-based
[26] = Metabolic stability in CD1 mouse plasma assessed as residual compound level at 50 uM after 30 mins by LC-UV analysis; format: ADME, cell-free; conditions: read-out: Stability
Method in brief: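 Compounds incubated in mouse plasma for 30 min; percentage of residual substrate determined.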

[27] = biological target: Short transient receptor potential channel 1 & 3/Stromal interaction molecule 1/Calcium release-activated calcium channel protein 1 (Homo sapiens, UniProt P48995+Q13507+Q13586+Q96D31); assay: as §2, with “by measuring residual activity” for “at 10 uM”, “600” for “800”; format: cell-based
[28] = Cytotoxicity against HEK cells assessed as cell viability at 10 uM by MTT assay relative to control; format: cell-based; conditions: human, read-out: Activity
Method in brief: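 Hek cells treated 24 h with compound at 10 μM; viability determined by MTT assay.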

[29] = as §2, with “Induction” for “Modulation”, “store-operated calcium entry” for “TRPC1/TRPC3/STIM1/Orai1”, “human Jurkat” for “HEK”, “by measuring residual activity” for “at 10 uM”, “600” for “800”; format: cell-based
[30] = biological target: Stromal interaction molecule 1 & 2/Calcium release-activated calcium channel protein 1 (Homo sapiens, UniProt Q13586+Q96D31+Q9P246); assay: Inhibition of STIM1/STIM2/Orai1 (unknown origin) expressed in mouse BV2 cells assessed as induction of store-operated calcium entry by measuring residual activity preincubated for 30 mins followed by tBhQ, mediated Ca2+ depletion and re-addition measured for 600 secs by Fluo-4 AM-based fluorometric assay; format: cell-based
[31] = biological target: T3, ORAI1/STIM1 (Homo sapiens); assay: Inhibition of Orai1/STIM1 (unknown origin) expressed in HEK cells assessed as reduction in store-operated calcium currents at 10 uM by patch clamp assay relative to control; format: cell-based; method in brief: as §4
[32] = Drug metabolism in CD1 mouse liver microsomes assessed as 1-(4-(4-(3-Carboxyphenyl)-1H-1,2,3-triazol-1-yl)phenyl)-5-(trifluoromethyl)-1H-pyrazole-4-carboxylic Acid metabolite formation at 50 uM after 60 mins by mass spectroscopic analysis; format: ADME, microsome
Jurkat [33] = assay: Induction of store-operated calcium entry in human Jurkat cells assessed as induction of store-operated calcium entry by measuring residual activity at 100 uM preincubated for 30 mins followed by tBhQ-mediated Ca2+ depletion and Ca2+ re-addition to extracellular solution measured for 600 secs by Fluo-4 AM-based fluorometric assay relative to control; format: cell-based
[34] = Drug level in CD1 mouse liver microsomes treated with 3-(1-(4-(4-((Pentan-2-yloxy)carbonyl)-5-(trifluoromethyl)-1H-pyrazol-1-yl)-phenyl)-1H-1,2,3-triazol-4-yl)benzoic acid at 50 uM after 60 mind by mass spectroscopic analysis; format: ADME, microsome

T2 sequence (P48995 whole entry partner): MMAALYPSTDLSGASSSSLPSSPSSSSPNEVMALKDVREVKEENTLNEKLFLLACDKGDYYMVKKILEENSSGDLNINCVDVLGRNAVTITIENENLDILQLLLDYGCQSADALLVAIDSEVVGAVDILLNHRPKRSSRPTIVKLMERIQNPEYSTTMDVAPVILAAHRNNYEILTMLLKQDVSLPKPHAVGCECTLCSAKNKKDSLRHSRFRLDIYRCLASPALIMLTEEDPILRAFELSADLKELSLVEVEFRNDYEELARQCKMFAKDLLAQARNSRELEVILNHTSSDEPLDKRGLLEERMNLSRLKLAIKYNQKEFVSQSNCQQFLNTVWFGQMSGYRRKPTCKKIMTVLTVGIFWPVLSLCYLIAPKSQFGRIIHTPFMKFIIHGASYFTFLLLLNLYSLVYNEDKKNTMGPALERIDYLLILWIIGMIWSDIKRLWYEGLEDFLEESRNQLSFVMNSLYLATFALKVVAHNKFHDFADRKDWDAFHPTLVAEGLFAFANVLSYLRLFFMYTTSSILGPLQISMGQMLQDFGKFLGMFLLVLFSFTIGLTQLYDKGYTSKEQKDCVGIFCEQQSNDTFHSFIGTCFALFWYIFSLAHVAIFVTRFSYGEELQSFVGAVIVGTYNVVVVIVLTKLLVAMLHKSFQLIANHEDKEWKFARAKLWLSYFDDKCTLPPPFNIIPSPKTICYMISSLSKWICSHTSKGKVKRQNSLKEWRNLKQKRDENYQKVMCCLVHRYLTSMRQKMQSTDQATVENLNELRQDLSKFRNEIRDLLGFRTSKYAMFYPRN
T2 sequence (Q13507 whole entry partner): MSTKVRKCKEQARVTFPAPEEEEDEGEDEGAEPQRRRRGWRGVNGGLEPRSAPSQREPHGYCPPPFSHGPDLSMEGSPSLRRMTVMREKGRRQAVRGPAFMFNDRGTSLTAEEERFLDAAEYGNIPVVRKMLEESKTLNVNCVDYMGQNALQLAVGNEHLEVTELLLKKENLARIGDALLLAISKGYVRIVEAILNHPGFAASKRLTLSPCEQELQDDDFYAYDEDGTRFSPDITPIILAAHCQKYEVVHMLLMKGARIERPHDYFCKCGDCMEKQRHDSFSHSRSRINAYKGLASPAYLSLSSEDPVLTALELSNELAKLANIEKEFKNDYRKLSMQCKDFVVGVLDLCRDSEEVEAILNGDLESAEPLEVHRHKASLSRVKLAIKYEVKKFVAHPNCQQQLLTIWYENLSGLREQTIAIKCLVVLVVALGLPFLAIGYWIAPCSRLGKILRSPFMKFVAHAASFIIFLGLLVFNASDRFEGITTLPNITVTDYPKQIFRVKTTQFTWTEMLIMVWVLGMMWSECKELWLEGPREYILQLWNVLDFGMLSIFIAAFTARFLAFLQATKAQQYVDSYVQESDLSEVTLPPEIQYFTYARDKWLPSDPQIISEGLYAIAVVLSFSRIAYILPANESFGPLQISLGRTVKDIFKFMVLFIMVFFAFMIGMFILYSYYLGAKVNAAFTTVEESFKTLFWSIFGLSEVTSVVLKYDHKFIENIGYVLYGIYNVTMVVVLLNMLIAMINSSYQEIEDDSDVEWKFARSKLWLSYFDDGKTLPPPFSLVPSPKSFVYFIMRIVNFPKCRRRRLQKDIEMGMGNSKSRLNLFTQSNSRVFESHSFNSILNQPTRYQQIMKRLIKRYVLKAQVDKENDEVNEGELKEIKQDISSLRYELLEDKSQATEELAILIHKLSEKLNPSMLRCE
T2 sequence (Q13586 23-685 partner limits assumed): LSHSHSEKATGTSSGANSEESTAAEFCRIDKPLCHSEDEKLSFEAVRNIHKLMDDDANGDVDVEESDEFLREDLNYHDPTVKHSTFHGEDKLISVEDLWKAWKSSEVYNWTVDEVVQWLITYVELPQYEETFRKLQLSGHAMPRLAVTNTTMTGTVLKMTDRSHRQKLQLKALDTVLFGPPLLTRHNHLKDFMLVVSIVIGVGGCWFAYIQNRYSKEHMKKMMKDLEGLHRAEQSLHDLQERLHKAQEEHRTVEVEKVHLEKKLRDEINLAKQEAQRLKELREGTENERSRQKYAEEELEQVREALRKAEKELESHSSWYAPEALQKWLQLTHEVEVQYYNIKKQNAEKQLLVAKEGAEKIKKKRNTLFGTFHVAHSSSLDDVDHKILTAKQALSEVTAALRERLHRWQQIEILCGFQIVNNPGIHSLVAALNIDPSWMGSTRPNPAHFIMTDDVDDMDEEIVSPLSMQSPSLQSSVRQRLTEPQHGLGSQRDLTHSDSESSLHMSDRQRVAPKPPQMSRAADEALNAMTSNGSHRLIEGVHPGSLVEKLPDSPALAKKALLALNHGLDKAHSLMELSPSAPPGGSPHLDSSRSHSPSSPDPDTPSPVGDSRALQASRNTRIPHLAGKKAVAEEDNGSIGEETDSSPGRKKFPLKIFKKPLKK
T2 sequence (Q96D31 whole entry): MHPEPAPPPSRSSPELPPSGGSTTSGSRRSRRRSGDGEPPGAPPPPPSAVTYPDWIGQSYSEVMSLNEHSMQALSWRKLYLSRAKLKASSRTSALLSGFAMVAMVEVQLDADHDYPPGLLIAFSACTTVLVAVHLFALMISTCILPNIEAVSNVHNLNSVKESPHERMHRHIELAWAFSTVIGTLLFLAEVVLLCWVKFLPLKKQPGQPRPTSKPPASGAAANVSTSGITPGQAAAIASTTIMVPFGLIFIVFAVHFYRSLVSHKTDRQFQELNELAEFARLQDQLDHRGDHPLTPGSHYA
T3 sequence (Q13586 23-685 partner limits assumed): as the sequence (Q13586 23-685 partner limits assumed) above
T3 sequence (Q96D31 whole entry): as the sequence (Q96D31 whole entry) above
Chain of Transient receptor potential cation channel subfamily M member 8 (Homo sapiens) (Q7Z2W7 whole entry, looked up): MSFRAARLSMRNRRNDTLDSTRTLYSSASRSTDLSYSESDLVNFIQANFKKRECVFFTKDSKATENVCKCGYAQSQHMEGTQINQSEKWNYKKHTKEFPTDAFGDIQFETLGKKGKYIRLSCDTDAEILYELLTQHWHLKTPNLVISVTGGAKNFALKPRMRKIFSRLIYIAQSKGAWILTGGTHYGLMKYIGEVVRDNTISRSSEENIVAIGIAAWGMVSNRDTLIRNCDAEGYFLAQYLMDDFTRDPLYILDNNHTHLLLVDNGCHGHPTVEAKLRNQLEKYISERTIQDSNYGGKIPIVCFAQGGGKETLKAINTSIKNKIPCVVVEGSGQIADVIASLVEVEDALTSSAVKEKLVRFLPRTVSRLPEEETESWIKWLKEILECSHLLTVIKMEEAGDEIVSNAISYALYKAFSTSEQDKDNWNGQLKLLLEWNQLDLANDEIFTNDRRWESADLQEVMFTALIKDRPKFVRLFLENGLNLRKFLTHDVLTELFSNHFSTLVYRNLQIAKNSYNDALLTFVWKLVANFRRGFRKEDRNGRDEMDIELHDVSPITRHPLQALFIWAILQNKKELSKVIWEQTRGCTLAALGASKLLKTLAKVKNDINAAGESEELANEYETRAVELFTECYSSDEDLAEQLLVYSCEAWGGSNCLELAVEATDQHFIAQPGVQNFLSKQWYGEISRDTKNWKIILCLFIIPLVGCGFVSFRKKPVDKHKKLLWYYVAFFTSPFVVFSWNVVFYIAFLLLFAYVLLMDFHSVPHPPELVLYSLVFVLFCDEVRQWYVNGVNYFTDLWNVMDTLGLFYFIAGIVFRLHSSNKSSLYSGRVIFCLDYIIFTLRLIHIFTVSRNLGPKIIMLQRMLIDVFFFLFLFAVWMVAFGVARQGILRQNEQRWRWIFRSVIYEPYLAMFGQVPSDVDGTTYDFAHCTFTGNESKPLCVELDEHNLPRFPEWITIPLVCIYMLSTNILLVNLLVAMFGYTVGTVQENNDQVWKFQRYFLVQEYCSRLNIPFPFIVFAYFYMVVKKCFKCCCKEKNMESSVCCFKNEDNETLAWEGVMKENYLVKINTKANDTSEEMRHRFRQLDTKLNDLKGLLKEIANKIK
Chain of Transient receptor potential cation channel subfamily V member 1 (Homo sapiens) (Q8NER1 whole entry): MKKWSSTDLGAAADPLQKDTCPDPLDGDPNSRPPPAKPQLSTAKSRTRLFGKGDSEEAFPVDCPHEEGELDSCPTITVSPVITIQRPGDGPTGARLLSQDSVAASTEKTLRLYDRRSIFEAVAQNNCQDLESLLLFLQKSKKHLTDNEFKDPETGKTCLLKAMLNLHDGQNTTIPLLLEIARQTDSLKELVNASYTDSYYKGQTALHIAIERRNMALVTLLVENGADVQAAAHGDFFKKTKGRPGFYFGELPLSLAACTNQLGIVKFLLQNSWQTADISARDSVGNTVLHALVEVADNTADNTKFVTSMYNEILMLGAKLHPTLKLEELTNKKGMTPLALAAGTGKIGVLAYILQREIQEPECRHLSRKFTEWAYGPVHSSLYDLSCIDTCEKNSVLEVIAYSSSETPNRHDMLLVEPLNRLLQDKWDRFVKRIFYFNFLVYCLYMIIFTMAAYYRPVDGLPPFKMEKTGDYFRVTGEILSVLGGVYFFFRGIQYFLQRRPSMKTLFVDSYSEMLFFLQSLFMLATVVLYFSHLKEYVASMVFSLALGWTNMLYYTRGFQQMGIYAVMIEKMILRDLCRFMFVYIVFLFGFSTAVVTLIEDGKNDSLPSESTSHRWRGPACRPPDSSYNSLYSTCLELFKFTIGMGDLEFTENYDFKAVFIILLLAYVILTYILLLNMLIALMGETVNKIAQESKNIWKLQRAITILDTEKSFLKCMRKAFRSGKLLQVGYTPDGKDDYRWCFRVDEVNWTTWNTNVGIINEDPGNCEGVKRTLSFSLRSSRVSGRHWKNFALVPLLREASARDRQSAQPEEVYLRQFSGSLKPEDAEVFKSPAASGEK
Chain of Calcium release-activated calcium channel protein 1 (Mus musculus) (Q8BWG9 whole entry): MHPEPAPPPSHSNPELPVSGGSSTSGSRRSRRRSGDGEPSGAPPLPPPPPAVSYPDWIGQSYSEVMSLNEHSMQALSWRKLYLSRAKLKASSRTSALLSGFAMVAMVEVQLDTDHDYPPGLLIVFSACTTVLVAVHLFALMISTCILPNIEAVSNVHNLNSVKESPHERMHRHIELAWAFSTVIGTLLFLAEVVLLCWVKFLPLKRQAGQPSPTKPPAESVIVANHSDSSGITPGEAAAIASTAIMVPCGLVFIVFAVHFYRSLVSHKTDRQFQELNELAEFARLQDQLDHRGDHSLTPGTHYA

O=C(O)c1ccc(-c2cn(-c3ccc(-n4nc(C(F)(F)F)cc4C(F)(F)F)cc3)nn2)cc1
Activity [1]: Active | Activity (Jurkat [2]): Active | Activity [3]: 213% | Activity [4]: Active | Activity [5]: Active | Activity (Jurkat [6]): 236% | Activity [7]: Active | Activity (Jurkat [8]): Active | inhibition [9]: inactive | Activity [10]: Active | inhibition [11]: inactive | Activity [12]: 198% | Activity (Jurkat [13]): Active | Activity [14]: Active | Activity [15]: Active | Activity [16]: inactive | Activity [17]: Active | Activity [18]: Active | inhibition [19]: inactive | Activity [20]: Active | Activity (Jurkat [21]): Active | Activity (Homo sapiens): Active | inhibition [22]: inactive | Activity [23]: Active

CCOC(=O)c1cnn(-c2ccc(-n3cc(-c4cccc(C(=O)O)c4)nn3)cc2)c1C(F)(F)F
residual activity [24]: < 100% | residual activity [25]: < 100% | remaining at 0.5 h, 50 µM [26]: 0% | IC50 [27]: 600 nM | viability at 10 µM [28]: 84% | IC50 [29]: 600 nM | Activity [3]: 12.8% | IC50 [30]: 4.9 µM | inhibition [31]: 40% | Activity (Jurkat [6]): 12.8% | Drug metabolism [32]: Metabolite_Notdetected | inhibition [9]: Active | inhibition [11]: inactive | Activity [12]: 54.7% | residual activity (Jurkat [33]): < 100% | inhibition [19]: inactive | inhibition [22]: inactive

CCCC(C)OC(=O)c1cnn(-c2ccc(-n3cc(-c4cccc(C(=O)O[C@@H]5O[C@H](C(=O)O)[C@@H](O)[C@H](O)[C@H]5O)c4)nn3)cc2)c1C(F)(F)F (some centres not stated)
Drug uptake [34]: Active
